Laboratory results from ChEMBL document CHEMBL3865782 (2016).
Converted amounts (≈) assume the structure as drawn. The source made the active and inactive calls. No cut-off for these calls is given here.

Key:
Assay type in all cases: functional
Escherichia coli [1] = test: Antibacterial activity against Escherichia coli MC1061 after 16 to 18 hrs by microbroth dilution assay
How it was run: (§1)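 CLSI microbroth dilution. Compound was two-fold serially diluted from a 64 μM starting concentration into wells holding ~5 × 10^4 CFU of the test strain. After 16–18 h incubation, the MIC was taken as the lowest concentration causing no visible turbidity.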

Bacillus cereus = test: Antibacterial activity against Bacillus cereus ATCC 4342 after 16 to 18 hrs by microbroth dilution assay
How it was run: (§2)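 Broth microdilution following CLSI, in LB at 37 °C with aeration. Starting at 64 μM, two-fold serial dilutions were added to wells holding ~5 × 10^4 CFU. Turbidity was inspected after 16–18 h. The MIC was the lowest concentration that inhibited visible growth.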

Bacillus subtilis [2] = test: Antibacterial activity against Bacillus subtilis subsp. subtilis str. 168 after 16 to 18 hrs by microbroth dilution assay; how it was run: as §2
Bacillus subtilis [3] = test: Antibacterial activity against Bacillus subtilis ATCC 47096 after 16 to 18 hrs by microbroth dilution assay
How it was run: (§3)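 Broth microdilution per CLSI in LB at 37 °C with aeration. Twofold serial dilutions from a starting concentration of 64 μM were added to wells holding ~5 × 10^4 CFU of the test strain. Turbidity was read after 16–18 h. MIC was taken as the lowest concentration with no visible growth.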

Bacillus thuringiensis = test: Antibacterial activity against Bacillus sp. Al Hakam after 16 to 18 hrs by microbroth dilution assay; how it was run: as §2
Enterococcus faecium = test: Antibacterial activity against Vancomycin-resistant Enterococcus faecium U503 after 16 to 18 hrs by microbroth dilution assay; how it was run: as §3
Staphylococcus aureus = test: Antibacterial activity against Methicillin-resistant Staphylococcus aureus USA300 after 16 to 18 hrs by microbroth dilution assay; how it was run: as §3
[4] = Antifungal activity against Saccharomyces cerevisiae after 16 to 18 hrs by microbroth dilution assay
How it was run: (§4)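 Yeast grown in YPD at 30 °C with aeration. CLSI microdilution used two-fold dilutions from a 64 μM start and ~5 × 10^4 CFU per well. Visible turbidity was scored at 16–18 h. The MIC was the lowest concentration without visible growth.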

[5] = system: Mycolicibacterium smegmatis; test: Antibacterial activity against Mycobacterium smegmatis NRRL B-14616 after 16 to 18 hrs by microbroth dilution assay
How it was run: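 Broth microdilution following CLSI, in LB with 0.05% Tween 80 at 37 °C with aeration. Two-fold serial dilutions started at 64 μM, with ~5 × 10^4 CFU per well. Wells were read by visible turbidity after 16–18 h. The MIC was the lowest concentration preventing visible growth.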

Escherichia coli [6] = test: Antibacterial activity against Escherichia coli DH5alpha after 16 to 18 hrs by microbroth dilution assay; conditions: DH5[alpha]; how it was run: as §1
Pseudomonas putida = test: Antibacterial activity against Pseudomonas putida KT2440 after 16 to 18 hrs by microbroth dilution assay; how it was run: as §1
Candida albicans = test: Antifungal activity against Candida albicans after 16 to 18 hrs by microbroth dilution assay
How it was run: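 CLSI microbroth dilution in YPD at 30 °C with aeration. Two-fold serial dilutions started at 128 μM, with ~5 × 10^4 CFU per well. Turbidity was inspected after 16–18 h. The MIC was the lowest concentration inhibiting visible growth.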

Debaryomyces hansenii = test: Antifungal activity against Debaryomyces hansenii after 16 to 18 hrs by microbroth dilution assay; how it was run: as §4
[7] = Antifungal activity against Kluyveromyces lactis after 16 to 18 hrs by microbroth dilution assay; how it was run: as §4
[8] = Antifungal activity against Zygosaccharomyces rouxii after 40 to 42 hrs by microbroth dilution assay
How it was run: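 CLSI microdilution in YPD at 30 °C with aeration. Two-fold serial dilutions started at 64 μM, with ~5 × 10^4 CFU per well. Incubation was extended to 40–42 h before turbidity inspection. The MIC was the lowest concentration inhibiting visible growth.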

Bacillus subtilis [9] = test: Bactericidal activity against Bacillus subtilis ATCC 47096 at 8 to 32 uM after 16 hrs
How it was run: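 Mid-exponential cultures (OD600 0.4, diluted 1000-fold from stationary cultures into LB) were treated with vehicle (DMSO), 8, 16 or 32 μM at 37 °C. OD595 was read every 10 min for 16 h with shaking between reads. Values were normalized to 0.4 at t = 0 and averaged over three independent cultures.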

Bacillus subtilis [10] = test: Bactericidal activity against Bacillus subtilis ATCC 47096 after 16 hrs; conditions: ATCC 47096, 16 h, read-out: MBC=>99.9
Bacillus subtilis [11] = test: Antibacterial activity against Bacillus subtilis ATCC 47096 assessed as induction of membrane damage after 30 mins by propidium iodide staining based fluorescent microscopic analysis
How it was run: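 Cells grown in LB at 37 °C to OD600 0.5 were resuspended in PBS pH 7.4 with DMSO vehicle, 8, 32 or 64 μM compound for 30 min at ~22 °C. Cells were then washed, stained with 10 μM propidium iodide for 15 min, immobilized in agarose, and imaged by confocal fluorescence and DIC microscopy.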

Bacillus subtilis [12] = test: Antibacterial activity against Bacillus subtilis ATCC 47096 assessed as induction of membrane depolarization after 30 mins by DiOC2(3) dye based flow cytometric analysis
How it was run: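 Three independent LB cultures grown to OD600 0.5 were diluted into PBS containing DiOC2(3) with DMSO vehicle, 5 μM CCCP (positive control), or 0.1–1.0 μM compound. Cells were mixed 30 min at ~22 °C and analysed by flow cytometry. Red/green fluorescence ratio geometric means were normalized to vehicle.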

Bacillus subtilis [13] = test: Antibacterial activity against Bacillus subtilis P10A derived after 10 passage in presence of JBIR-100 after 16 to 18 hrs by microbroth dilution assay
How it was run: (§5)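 Mutants were derived from B. subtilis ATCC 47096 in three independent cultures. Each was passaged 10 times every 24 h at 37 °C in LB, starting at 0.5× MIC and raised in 0.5× MIC steps. Isolates were restreaked three times on drug-free LB agar to confirm stability.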

Bacillus subtilis [14] = test: Antibacterial activity against Bacillus subtilis P10B derived after 10 passage in presence of JBIR-100 after 16 to 18 hrs by microbroth dilution assay; how it was run: as §5
Bacillus subtilis [15] = test: Antibacterial activity against Bacillus subtilis P10C derived after 10 passage in presence of JBIR-100 after 16 to 18 hrs by microbroth dilution assay; how it was run: as §5
Bacillus subtilis [16] = test: Antibacterial activity against Bacillus subtilis P10A derived after 10 passage in presence of JBIR-100 after 16 to 18 hrs by microbroth dilution assay relative to Bacillus subtilis ATCC 47096
Bacillus subtilis [17] = test: Antibacterial activity against Bacillus subtilis P10B derived after 10 passage in presence of JBIR-100 after 16 to 18 hrs by microbroth dilution assay relative to Bacillus subtilis ATCC 47096
Bacillus subtilis [18] = test: Antibacterial activity against Bacillus subtilis P10C derived after 10 passage in presence of JBIR-100 after 16 to 18 hrs by microbroth dilution assay relative to Bacillus subtilis ATCC 47096

| Compound | MIC (Bacillus subtilis [3]) [µM] | MIC (Bacillus subtilis [13]) [µM] | MIC (Bacillus subtilis [14]) [µM] | MIC (Bacillus subtilis [15]) [µM] | fold change (FC) (Bacillus subtilis [16]) | fold change (FC) (Bacillus subtilis [17]) | fold change (FC) (Bacillus subtilis [18]) | further results |
| --- | --- | --- | --- | --- | --- | --- | --- | --- |
| CO[C@H]1/C=C/C=C(\C)C[C@H](C)[C@H](O)[C@H](C)/C=C(C)/C=C(\C)C(=O)O[C@@H]1[C@@H](C)[C@@H](O)[C@H](C)[C@@]1(O)C[C@@H](OC(=O)/C=C/C(=O)O)[C@H](C)[C@@H](C(C)C)O1 | 8 (≈ 5.64 µg/mL) | 16 | 16 | 16 | – | – | – | MIC (Escherichia coli [1]): > 64 µM; MIC (Bacillus cereus): 4 µM (≈ 2.82 µg/mL); MIC (Bacillus subtilis [2]): 8 µM (≈ 5.64 µg/mL); MIC (Bacillus thuringiensis): 4 µM (≈ 2.82 µg/mL); MIC (Enterococcus faecium): 16 µM (≈ 11.3 µg/mL); MIC (Staphylococcus aureus): 4 µM (≈ 2.82 µg/mL); MIC [4]: > 64 µM; MIC [5]: > 64 µM; MIC (Escherichia coli [6]): > 64 µM; MIC (Pseudomonas putida): > 64 µM; MIC (Candida albicans): > 128 µM; MIC (Debaryomyces hansenii): 8 µM (≈ 5.64 µg/mL); MIC [7]: > 64 µM; MIC [8]: 32 µM (≈ 22.6 µg/mL); Activity (Bacillus subtilis [9]): Active; MBC (Bacillus subtilis [10]): 16 µM (≈ 11.3 µg/mL); Activity (Bacillus subtilis [11]): Dose-dependent effect; Activity (Bacillus subtilis [12]): Dose-dependent effect |
| CC1(C)S[C@@H]2[C@H](NC(=O)[C@H](N)c3ccccc3)C(=O)N2[C@H]1C(=O)O [AMPICILLIN] | 0.125 (≈ 0.0437 µg/mL) | 0.125 | 0.125 | 0.125 | – | – | – | – |
| O=C(N[C@H](CO)[C@H](O)c1ccc([N+](=O)[O-])cc1)C(Cl)Cl [CHLORAMPHENICOL] | 8 (≈ 2.59 µg/mL) | 4 | 8 | 8 | 2 | 2 | 2 | – |
| O=C(O)c1cn(C2CC2)c2cc(N3CCNCC3)c(F)cc2c1=O [CIPROFLOXACIN] | 0.125 (≈ 0.0414 µg/mL) | 0.125 | 0.125 | 0.125 | – | – | – | – |
| NC[C@H]1O[C@H](O[C@H]2[C@H](O)[C@@H](O[C@H]3O[C@H](CO)[C@@H](O)[C@H](N)[C@H]3O)[C@H](N)C[C@@H]2N)[C@H](O)[C@@H](O)[C@@H]1O [KANAMYCIN] | 256 (≈ 124 µg/mL) | 128 | 64 | 64 | 2 - 4 | 2 - 4 | 2 - 4 | – |
| CO[C@H]1/C=C/O[C@@]2(C)Oc3c(C)c(O)c4c(O)c(c(/C=N/N5CCN(C)CC5)c(O)c4c3C2=O)NC(=O)/C(C)=C\C=C\[C@H](C)[C@H](O)[C@@H](C)[C@@H](O)[C@@H](C)[C@H](OC(C)=O)[C@@H]1C [RIFAMPIN] | 0.0625 (≈ 0.0514 µg/mL) | 0.25 | 0.125 | 0.125 | 2 - 4 | 2 - 4 | 2 - 4 | – |
| Oc1cc(Cl)ccc1Oc1ccc(Cl)cc1Cl [TRICLOSAN] | 8 (≈ 2.32 µg/mL) | 8 | 8 | 8 | – | – | – | – |
| CN[C@H](CC(C)C)C(=O)N[C@H]1C(=O)N[C@@H](CC(N)=O)C(=O)N[C@H]2C(=O)N[C@H]3C(=O)N[C@H](C(=O)N[C@H](C(=O)O)c4cc(O)cc(O)c4-c4cc3ccc4O)[C@H](O)c3ccc(c(Cl)c3)Oc3cc2cc(c3O[C@@H]2O[C@H](CO)[C@@H](O)[C@H](O)[C@H]2O[C@H]2C[C@](C)(N)[C@H](O)[C@H](C)O2)Oc2ccc(cc2Cl)[C@H]1O [VANCOMYCIN] | 0.125 (≈ 0.181 µg/mL) | 0.125 | 0.0625 | 0.0625 | 2 | 2 | 2 | – |
